The source made the active and inactive calls. The rule behind the calls is not given here.
Experiments:
Carboxypeptidase A1 = molecular target: T1, Carboxypeptidase A1 (Homo sapiens, UniProt P15085); assay: Inhibition of human CPA1 using AAFP as substrate preincubated for 45 mins to 2 hrs measured at 30 sec intervals for 15 mins by UV/vis-spectrophotometry
T1 sequence (P15085 whole entry): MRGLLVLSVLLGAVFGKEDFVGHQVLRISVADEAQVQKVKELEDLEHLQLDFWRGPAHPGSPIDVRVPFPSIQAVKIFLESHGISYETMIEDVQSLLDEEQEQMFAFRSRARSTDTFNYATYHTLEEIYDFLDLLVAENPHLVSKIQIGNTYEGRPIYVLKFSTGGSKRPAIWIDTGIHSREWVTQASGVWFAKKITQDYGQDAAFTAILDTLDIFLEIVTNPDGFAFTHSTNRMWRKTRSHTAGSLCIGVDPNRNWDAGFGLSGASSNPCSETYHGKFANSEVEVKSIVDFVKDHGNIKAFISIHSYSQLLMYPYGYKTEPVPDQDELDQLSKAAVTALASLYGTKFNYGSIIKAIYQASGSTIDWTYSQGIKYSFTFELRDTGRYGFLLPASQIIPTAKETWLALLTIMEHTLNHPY
Outline: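 hCPA1 was used at 1.0x10-8 M with AAFP substrate at 1.0x10-4 M, read at 355 nm. Enzyme and inhibitor were preincubated 45 min at 37 °C before substrate was added. Initial velocities were read every 30 sec for 15 min, in triplicate. Apparent Ki came from a fit to the tight-binding equation.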

Carboxypeptidase A2 = molecular target: T2, Carboxypeptidase A2 (Homo sapiens, UniProt P48052); assay: Inhibition of human CPA2 using AAFP as substrate preincubated for 45 mins to 2 hrs measured at 30 sec intervals for 15 mins by UV/vis-spectrophotometry
T2 sequence (P48052 whole entry): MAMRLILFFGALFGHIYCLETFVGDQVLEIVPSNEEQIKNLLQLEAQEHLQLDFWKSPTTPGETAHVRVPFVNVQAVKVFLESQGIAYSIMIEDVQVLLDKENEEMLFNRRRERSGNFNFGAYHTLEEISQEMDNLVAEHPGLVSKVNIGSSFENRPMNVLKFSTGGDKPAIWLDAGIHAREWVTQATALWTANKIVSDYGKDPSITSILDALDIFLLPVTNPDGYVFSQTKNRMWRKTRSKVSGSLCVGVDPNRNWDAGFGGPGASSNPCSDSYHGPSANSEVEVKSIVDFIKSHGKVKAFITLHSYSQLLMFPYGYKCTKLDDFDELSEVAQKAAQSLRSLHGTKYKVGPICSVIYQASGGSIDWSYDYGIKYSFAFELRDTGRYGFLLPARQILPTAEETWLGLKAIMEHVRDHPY
Outline: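 hCPA2 was used at 3.0x10-8 M with AAFP substrate at 1.0x10-4 M, read at 355 nm, in 20 mM Tris-HCl pH 7.5, 500 mM NaCl, 1% DMSO, 0.05% Brij-35. After a 45 min preincubation at 37 °C, initial rates were followed at 30 sec intervals for 15 min, in triplicate. Kiapp was fitted by the tight-binding equation.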

Carboxypeptidase A4 = molecular target: T3, Carboxypeptidase A4 (Homo sapiens, UniProt Q9UI42); assay: Inhibition of human CPA4 using AAFP as substrate preincubated for 45 mins to 2 hrs measured at 30 sec intervals for 15 mins by UV/vis-spectrophotometry
T3 sequence (Q9UI42 whole entry): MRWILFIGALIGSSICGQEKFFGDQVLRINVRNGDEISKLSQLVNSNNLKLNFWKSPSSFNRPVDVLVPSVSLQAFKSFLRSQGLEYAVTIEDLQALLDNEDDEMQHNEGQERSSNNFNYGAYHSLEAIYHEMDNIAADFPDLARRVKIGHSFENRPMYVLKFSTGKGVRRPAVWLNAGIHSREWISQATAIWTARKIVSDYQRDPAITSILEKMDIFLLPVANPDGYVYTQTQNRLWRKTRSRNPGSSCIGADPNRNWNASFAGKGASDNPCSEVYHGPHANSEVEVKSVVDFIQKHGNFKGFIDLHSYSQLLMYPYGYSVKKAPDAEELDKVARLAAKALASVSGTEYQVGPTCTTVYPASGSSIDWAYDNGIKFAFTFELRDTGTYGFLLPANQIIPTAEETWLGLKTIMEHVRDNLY
Outline: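 Enzyme was hCPA4 at 4.3x10-8 M, with 1.0x10-4 M AAFP and detection at 355 nm. Inhibitor and enzyme were preincubated 45 min at 37 °C, then initial velocities were taken over 15 min (30 sec reads), in triplicate. Kiapp was obtained from the tight-binding fit.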

Carboxypeptidase B = Carboxypeptidase B (Homo sapiens, UniProt P15086); assay: Inhibition of human CPB1 using AAFA as substrate preincubated for 45 mins to 2 hrs measured at 30 sec intervals for 15 mins by UV/vis-spectrophotometry
Outline: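 hCPB1 was used at 6.0x10-9 M with 1.0x10-4 M AAFA, read at 355 nm. After 45 min preincubation with inhibitor at 37 °C, residual activity at varied inhibitor concentrations was followed for 15 min at 30 sec intervals, in triplicate. Kiapp was fitted with the tight-binding equation.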

[1] = molecular target: T4, Carboxypeptidase D (Homo sapiens) (UniProt O75976); assay: Inhibition of human CPD at 1 nM to 1 mM using AAFA as substrate preincubated for 45 mins to 2 hrs measured at 30 sec intervals for 15 mins by UV/vis-spectrophotometry
T4 sequence (whole entry): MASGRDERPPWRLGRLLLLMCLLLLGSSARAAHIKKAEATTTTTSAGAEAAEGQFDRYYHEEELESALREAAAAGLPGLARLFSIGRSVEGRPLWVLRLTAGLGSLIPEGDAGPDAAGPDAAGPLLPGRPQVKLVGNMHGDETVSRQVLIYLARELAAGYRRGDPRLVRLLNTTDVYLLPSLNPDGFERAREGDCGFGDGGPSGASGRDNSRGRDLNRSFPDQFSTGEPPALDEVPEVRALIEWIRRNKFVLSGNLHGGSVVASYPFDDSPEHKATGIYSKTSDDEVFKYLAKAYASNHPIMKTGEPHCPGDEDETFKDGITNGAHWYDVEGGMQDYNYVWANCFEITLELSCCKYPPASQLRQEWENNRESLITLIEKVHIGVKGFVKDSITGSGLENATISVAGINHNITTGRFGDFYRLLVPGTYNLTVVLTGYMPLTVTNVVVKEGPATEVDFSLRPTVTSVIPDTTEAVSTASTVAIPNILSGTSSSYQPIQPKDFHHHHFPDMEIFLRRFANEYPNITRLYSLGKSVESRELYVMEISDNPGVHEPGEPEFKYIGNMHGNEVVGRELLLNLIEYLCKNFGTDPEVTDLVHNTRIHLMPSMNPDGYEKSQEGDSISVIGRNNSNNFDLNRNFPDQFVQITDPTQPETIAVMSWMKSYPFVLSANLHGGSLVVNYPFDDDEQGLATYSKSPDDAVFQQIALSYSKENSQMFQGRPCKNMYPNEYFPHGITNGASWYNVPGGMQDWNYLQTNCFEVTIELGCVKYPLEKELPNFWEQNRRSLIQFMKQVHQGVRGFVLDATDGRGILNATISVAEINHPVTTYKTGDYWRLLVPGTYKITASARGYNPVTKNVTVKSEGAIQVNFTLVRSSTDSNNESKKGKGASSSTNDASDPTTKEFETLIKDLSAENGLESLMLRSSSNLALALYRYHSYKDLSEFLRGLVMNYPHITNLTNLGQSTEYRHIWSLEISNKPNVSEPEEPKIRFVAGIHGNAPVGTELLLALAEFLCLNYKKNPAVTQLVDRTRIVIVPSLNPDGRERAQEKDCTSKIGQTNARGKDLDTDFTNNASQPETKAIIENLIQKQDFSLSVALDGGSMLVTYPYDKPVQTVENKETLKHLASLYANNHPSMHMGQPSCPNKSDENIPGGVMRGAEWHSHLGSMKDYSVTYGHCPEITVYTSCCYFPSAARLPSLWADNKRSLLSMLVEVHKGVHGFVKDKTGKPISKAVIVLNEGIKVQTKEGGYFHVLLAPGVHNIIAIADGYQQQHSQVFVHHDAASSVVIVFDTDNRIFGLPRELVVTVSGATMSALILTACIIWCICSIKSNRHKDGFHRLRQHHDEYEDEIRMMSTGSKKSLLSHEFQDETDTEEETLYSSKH
Outline: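 hCPD was used at 2.0x10-8 M with AAFA substrate at 1.0x10-4 M, monitored at 355 nm. Buffer was 20 mM Tris-HCl pH 7.5, 100 mM NaCl, 1% DMSO, 0.05% Brij-35. Preincubation was 45 min at 37 °C. Residual activity at a range of inhibitor concentrations was measured from initial rates (30 sec reads, 15 min), in triplicate. Kiapp came from the tight-binding fit.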

Carboxypeptidase B, sequence (P15086 whole entry): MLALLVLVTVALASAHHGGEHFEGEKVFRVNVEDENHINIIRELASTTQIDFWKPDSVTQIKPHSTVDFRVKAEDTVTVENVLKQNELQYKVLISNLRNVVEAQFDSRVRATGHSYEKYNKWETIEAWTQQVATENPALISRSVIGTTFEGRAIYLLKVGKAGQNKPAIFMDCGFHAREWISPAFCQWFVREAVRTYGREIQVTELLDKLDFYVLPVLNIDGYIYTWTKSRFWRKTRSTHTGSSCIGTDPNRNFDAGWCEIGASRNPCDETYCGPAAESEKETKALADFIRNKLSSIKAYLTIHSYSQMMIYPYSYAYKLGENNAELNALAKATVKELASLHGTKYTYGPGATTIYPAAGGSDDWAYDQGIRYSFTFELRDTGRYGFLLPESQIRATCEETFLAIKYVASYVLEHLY

Question: With `CC(=O)N[C@@H](CC(C)C)C(=O)N[C@@H](Cc1ccccc1)P(=O)(O)C[C@@H](Cc1ccccc1)C(=O)O` as the molecule, how does the Ki (Carboxypeptidase A1) read?
Answer: 0.04 nM

Question: What about the Ki (Carboxypeptidase A2) of the same molecule?
Answer: 1 nM

Question: And the Ki (Carboxypeptidase A4)?
Answer: 0.39 nM

Question: What about the Ki (Carboxypeptidase B) of the same molecule?
Answer: 0.12 nM

Question: What about the inhibition [1] of the same molecule?
Answer: inactive

— ChEMBL document CHEMBL4411328, “Synthesis and Structural/Functional Characterization of Selective M14 Metallocarboxypeptidase Inhibitors Based on Phosphinic Pseudopeptide Scaffold: Implications on the Design of Specific Optical Probes” (J Med Chem, 2019)
